Laboratory results from ChEMBL document CHEMBL2169788, “Bioisosteric transformations and permutations in the triazolopyrimidine scaffold to identify the minimum pharmacophore required for inhibitory activity against Plasmodium falciparum dihydroorotate dehydrogenase” (J Med Chem, 2012).

Columns and labels:
[1] = biological target: T1, Dihydroorotate dehydrogenase (Plasmodium falciparum, UniProt Q54A96); assay: Inhibition of Plasmodium falciparum DHODH expressed in Escherichia coli DH5alpha using 2,6-dichoroindophenol substrate by spectrophotometric analysis
T1 sequence (Q54A96 whole entry): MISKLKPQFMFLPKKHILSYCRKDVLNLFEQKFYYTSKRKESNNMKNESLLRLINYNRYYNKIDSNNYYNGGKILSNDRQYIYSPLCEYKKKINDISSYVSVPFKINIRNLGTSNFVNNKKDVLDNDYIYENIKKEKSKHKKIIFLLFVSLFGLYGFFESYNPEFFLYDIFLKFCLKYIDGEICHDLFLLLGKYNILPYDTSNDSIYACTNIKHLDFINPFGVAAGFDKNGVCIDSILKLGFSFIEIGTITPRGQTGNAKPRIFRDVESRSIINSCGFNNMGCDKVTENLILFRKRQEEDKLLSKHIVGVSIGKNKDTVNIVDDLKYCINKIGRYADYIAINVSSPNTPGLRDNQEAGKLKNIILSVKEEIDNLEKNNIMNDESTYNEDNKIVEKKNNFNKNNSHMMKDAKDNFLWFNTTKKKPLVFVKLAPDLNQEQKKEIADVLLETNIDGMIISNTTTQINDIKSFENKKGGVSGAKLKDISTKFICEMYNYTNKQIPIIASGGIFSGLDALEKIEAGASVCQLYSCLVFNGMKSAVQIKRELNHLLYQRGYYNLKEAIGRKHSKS
In short: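 Recombinant purified enzyme; colorimetric steady-state assay following DCIP (120 micromolar) reduction at 600 nm, coupled to CoQ_D reoxidation. Started with enzyme (5–10 nM final), 20 °C. IC50 fitted across inhibitor concentrations, triplicate points each.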

[2] = Inhibition of Plasmodium berghei DHODH expressed in Escherichia coli DH5alpha using 2,6-dichoroindophenol substrate by spectrophotometric analysis
Plasmodium falciparum = assay: Antiplasmodial activity against Plasmodium falciparum 3D7 infected in human erythrocytes assessed as inhibition of [3H]hypoxanthine incorporation after 48 hrs; assay type: functional, organism-based
In short: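 Clone 3D7 grown in RPMI-1640 with 20% human type A+ plasma and 2% (w/v) red blood cells. Proliferation measured by standard [3H]-hypoxanthine uptake in infected erythrocytes.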

Liver microsomes [3] = assay: Half life in human liver microsomes at 1 uM by LC/MS analysis; assay type: ADME, Microsome
In short: (§1)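 Compound at 1 μM incubated at 37°C with pooled human or mouse liver microsomes (0.4 mg/mL protein). Reaction started with NADPH-regenerating system (1 mg/mL NADP, 1 mg/mL glucose-6-phosphate, 1 U/mL G6PDH, 0.67 mg/mL MgCl2) and quenched at time points with ice-cold acetonitrile. Parent loss tracked by LC/MS against a microsomal-matrix calibration curve. First-order depletion rate constant came from an exponential decay fit.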

Liver microsomes [4] = assay: Drug metabolism in human liver microsomes by LC/MS analysis; assay type: ADME, Microsome; in short: as §1
Liver microsomes [5] = assay: Intrinsic clearance in human liver microsomes assessed per mg of protein at 1 uM by LC/MS analysis; assay type: ADME, Microsome; in short: as §1
Plasmodium berghei = assay: Antimalarial activity against erythrocytic stage of Plasmodium berghei NK65 infected in BALB/c mouse assessed as reduction in parasitemia at 50 mg/kg, po administered QD for 4 days starting 1 day post-infection measured 24 hrs post-last dose relative to vehicle-treated control; assay type: functional; design: scale not given: the % may be the effect or the level left
In short: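 Female BALB/c mice, 8–10 weeks old, infected IP with 2×10^7 infected erythrocytes (200 μL) 24 h before first dose; minimum 0.1% parasitemia confirmed before treatment. Oral dosing 1× daily for 4 consecutive days, vehicle or chloroquine (10 mg/kg oral, same schedule) as controls. Parasitemia from Wright-Giemsa-stained thin blood smears, tail-vein bleeds daily.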

Mus musculus = assay: Toxicity in Swiss mouse assessed as adverse effects at 10 mg/kg, po; assay type: organism-based; design: dose 10 mg/kg, route oral; conditions: in vivo
In short: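 Mice watched for adverse reactions after one oral 10 mg/kg dose, given as a suspension in aqueous carboxymethylcellulose/benzyl alcohol/Tween 80 vehicle.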

[6] = Plasma concentration in Swiss mouse at 10 mg/kg, po at 16 hrs; assay type: ADME, organism-based; design: dose 10 mg/kg, route oral
In short: (§2)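 Single 10 mg/kg oral gavage dose (0.1 mL) given as a suspension in 0.5% w/v Na carboxymethylcellulose, 0.5% v/v benzyl alcohol, 0.4% v/v Tween 80. Food and water ad libitum. One cardiac-puncture blood sample per mouse at 1, 2, 4, 7.5, 16 and 24 h. Heparinised plasma stored at –20°C, acetonitrile-precipitated and quantified by LC-MS against a plasma calibration curve; quantitation limit 0.003 μM.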

[7] = Plasma concentration in Swiss mouse at 10 mg/kg, po up to 4 hrs; assay type: ADME, organism-based; design: dose 10 mg/kg, route oral; in short: as §2
[8] = Cmax in Swiss mouse at 10 mg/kg, po; assay type: ADME, organism-based; design: dose 10 mg/kg, route oral; conditions: in vivo; in short: as §2
[9] = Drug metabolism in mouse liver microsomes by LC/MS analysis; assay type: ADME, Microsome; in short: as §1
Liver [10] = assay: Intrinsic clearance in mouse liver microsomes assessed per mg of protein at 1 uM by LC/MS analysis; assay type: ADME, Microsome; in short: as §1
Liver [11] = assay: Half life in mouse liver microsomes at 1 uM by LC/MS analysis; assay type: ADME, Microsome; in short: as §1
[12] = biological target: Dihydroorotate dehydrogenase (quinone), mitochondrial (Homo sapiens, UniProt Q02127); assay: Inhibition of human DHODH expressed in Escherichia coli BL21(DE3) using 2,6-dichoroindophenol substrate by spectrophotometric analysis
Dihydroorotate dehydrogenase (quinone), mitochondrial, sequence (Q02127 whole entry): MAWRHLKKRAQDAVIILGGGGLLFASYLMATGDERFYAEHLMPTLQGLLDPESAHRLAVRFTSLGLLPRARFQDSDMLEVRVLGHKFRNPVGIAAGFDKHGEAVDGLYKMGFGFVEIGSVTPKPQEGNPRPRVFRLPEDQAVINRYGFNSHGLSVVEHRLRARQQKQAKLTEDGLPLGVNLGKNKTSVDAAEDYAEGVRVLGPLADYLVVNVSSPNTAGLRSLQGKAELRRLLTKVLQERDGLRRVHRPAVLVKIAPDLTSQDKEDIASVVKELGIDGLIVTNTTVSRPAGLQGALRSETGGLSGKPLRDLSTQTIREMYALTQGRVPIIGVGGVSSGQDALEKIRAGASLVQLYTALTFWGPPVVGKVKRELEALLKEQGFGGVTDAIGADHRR

Compound: Cc1cc(Nc2ccc3ccccc3c2)c2nncn2n1
- IC50 [1]: > 50 µM
- IC50 [2]: > 50 µM
- EC50 (Plasmodium falciparum): > 5 µM

Compound: Cc1nc(Nc2ccc3cc4ccccc4cc3c2)c2nc[nH]c2n1
- IC50 [1]: 4.8 µM
- IC50 [2]: > 10 µM
- EC50 (Plasmodium falciparum): 3.2 µM

Compound: Cc1cc(Nc2ccc3ccccc3c2)n2ncnc2c1
- IC50 [1]: 4.8 µM
- IC50 [2]: 6.3 µM
- EC50 (Plasmodium falciparum): 5.2 µM

Compound: Cc1cc(Nc2ccc(C(F)(F)F)cc2)n2ccnc2n1
- t1/2 (Liver microsomes [3]): 368 min
- Drug metabolism (Liver microsomes [4]): Not Active
- CLint (Liver microsomes [5]): 0.0047 mL/min/mg
- Activity (Plasmodium berghei): 56%
- Activity (Mus musculus): Non-toxic
- concentration at 16 h [6]: < 3 nM
- concentration at 4 h [7]: > 1000 nM
- Cmax [8]: 3.9 µM
- Drug metabolism [9]: Not Active
- CLint (Liver [10]): 0.034 mL/min/mg
- t1/2 (Liver [11]): 51.8 min
- IC50 [1]: 0.077 µM
- IC50 [2]: 0.17 µM
- IC50 [12]: > 100 µM
- EC50 (Plasmodium falciparum): 0.32 µM

Compound: Cc1nc(Nc2n[nH]cc2C#N)c2nc[nH]c2n1
- IC50 [1]: > 100 µM
- EC50 (Plasmodium falciparum): > 25 µM

Compound: Cc1cc(NC(=O)c2ccc(C(F)(F)F)cc2)n2ncnc2n1
- IC50 [1]: > 100 µM
- IC50 [2]: > 100 µM
- IC50 [12]: > 100 µM
- EC50 (Plasmodium falciparum): > 50 µM

Compound: Cc1nc(Nc2ccc3ccccc3c2)c2cn[nH]c2n1
- IC50 [1]: > 100 µM
- EC50 (Plasmodium falciparum): > 12.5 µM

Compound: Cc1nc(Nc2ccc3ccccc3c2)c2nc[nH]c2n1
- IC50 [1]: 0.44 µM
- IC50 [2]: 11 µM
- IC50 [12]: > 100 µM
- EC50 (Plasmodium falciparum): 2.2 µM

Compound: Cc1cc(Nc2ccc3ccccc3c2)n2ccnc2n1
- IC50 [1]: 0.15 µM
- IC50 [2]: 2.8 µM
- IC50 [12]: > 100 µM
- EC50 (Plasmodium falciparum): 0.19 µM

Compound: Cc1nc(Nc2ccc3ncccc3c2)c2nc[nH]c2n1
- IC50 [1]: > 25 µM
- EC50 (Plasmodium falciparum): 3.2 µM

Compound: Cc1nc(Nc2cnc3ccccc3c2)c2nc[nH]c2n1
- IC50 [1]: 27 µM
- EC50 (Plasmodium falciparum): > 10 µM

Compound: Cc1cc(NC(=O)c2ccccc2)n2ncnc2n1
- IC50 [1]: > 100 µM
- IC50 [2]: > 100 µM
- IC50 [12]: > 100 µM
- EC50 (Plasmodium falciparum): > 100 µM

Compound: Cc1cc(Nc2ccc3ccccc3c2)n2nccc2n1
- IC50 [1]: 0.4 µM
- IC50 [2]: 3.3 µM
- IC50 [12]: > 100 µM
- EC50 (Plasmodium falciparum): 0.91 µM
